ChEMBL document CHEMBL1136581, “Synthesis of dopamine transporter selective 3-[2-(diarylmethoxyethylidene)]-8-alkylaryl-8-azabicyclo[3.2.1]octanes” (Bioorg Med Chem Lett, 2003)

What was measured:
[1] = biological target: Sodium-dependent serotonin transporter (Rattus norvegicus, UniProt P31652); experiment: Binding affinity at serotonin transporter from rat caudate-putamen tissue by [3H]WIN-35428 displacement.; assay type: tissue-based
In short: (§1)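 Compounds were tested as oxalate salts. Ki values are the mean ± SEM of three experiments, each run in triplicate.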

[2] = biological target: Sodium-dependent dopamine transporter (Rattus norvegicus, UniProt P23977); experiment: Binding affinity at dopamine transporter from rat caudate-putamen tissue by [3H]WIN-35428 displacement.; in short: as §1
Chain of Sodium-dependent dopamine transporter (P23977 whole entry): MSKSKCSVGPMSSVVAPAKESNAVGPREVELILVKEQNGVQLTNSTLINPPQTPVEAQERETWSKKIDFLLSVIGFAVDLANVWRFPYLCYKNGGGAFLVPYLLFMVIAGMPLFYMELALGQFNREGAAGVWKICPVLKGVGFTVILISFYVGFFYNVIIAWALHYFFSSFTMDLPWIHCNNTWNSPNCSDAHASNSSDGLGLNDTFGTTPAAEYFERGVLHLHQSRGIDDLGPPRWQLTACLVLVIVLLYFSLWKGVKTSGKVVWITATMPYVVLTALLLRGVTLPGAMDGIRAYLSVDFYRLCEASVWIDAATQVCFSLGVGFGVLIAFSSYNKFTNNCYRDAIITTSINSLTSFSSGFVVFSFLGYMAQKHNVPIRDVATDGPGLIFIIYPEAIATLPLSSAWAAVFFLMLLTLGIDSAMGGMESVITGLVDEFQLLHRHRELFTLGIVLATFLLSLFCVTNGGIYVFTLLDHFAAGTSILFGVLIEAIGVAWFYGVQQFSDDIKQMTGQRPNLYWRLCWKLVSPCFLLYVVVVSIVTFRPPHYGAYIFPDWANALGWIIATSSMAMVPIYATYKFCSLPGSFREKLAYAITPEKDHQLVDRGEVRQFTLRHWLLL

[3] = biological target: Monoamine transporters; serotonin & dopamine (Rattus norvegicus) (UniProt P31652+P23977); experiment: Binding affinity towards serotonin transporter compared to dopamine transporter.; assay type: protein assay
Chain of Monoamine transporters; serotonin & dopamine (Rattus norvegicus) (P23977 whole entry, looked up): as the sequence (P23977 whole entry) above
Chain of Monoamine transporters; serotonin & dopamine (Rattus norvegicus) (P31652 whole entry, looked up): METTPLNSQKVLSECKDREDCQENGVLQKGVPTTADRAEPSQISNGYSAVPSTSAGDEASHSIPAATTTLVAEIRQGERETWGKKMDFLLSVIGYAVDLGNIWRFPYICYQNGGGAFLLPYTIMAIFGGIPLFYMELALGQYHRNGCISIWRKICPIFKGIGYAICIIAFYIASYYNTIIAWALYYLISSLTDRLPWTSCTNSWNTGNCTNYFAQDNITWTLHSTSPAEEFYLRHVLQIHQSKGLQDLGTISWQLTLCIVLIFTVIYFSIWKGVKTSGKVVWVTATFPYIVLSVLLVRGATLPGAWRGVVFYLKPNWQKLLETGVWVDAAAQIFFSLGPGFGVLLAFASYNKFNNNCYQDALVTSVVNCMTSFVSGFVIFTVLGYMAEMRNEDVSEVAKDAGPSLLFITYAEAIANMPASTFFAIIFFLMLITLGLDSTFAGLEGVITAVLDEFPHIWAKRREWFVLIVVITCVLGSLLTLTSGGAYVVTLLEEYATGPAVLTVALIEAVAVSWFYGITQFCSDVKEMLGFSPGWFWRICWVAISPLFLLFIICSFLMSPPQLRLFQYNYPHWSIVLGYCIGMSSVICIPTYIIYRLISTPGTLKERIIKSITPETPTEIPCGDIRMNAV

Chain of Sodium-dependent serotonin transporter (P31652 whole entry): as the sequence (P31652 whole entry, looked up) above

SMILES	Ki [1]	Ki [2]	Ratio [3]
c1ccc(CCCN2[C@@H]3CC[C@H]2C[C@@H](CCOC(c2ccccc2)c2ccccc2)C3)cc1	750 nM	18 nM	42
CN1C2CCC1CC(CCOC(c1ccccc1)c1ccc(Cl)cc1)C2 (configuration not stated)	3430 nM	–	71
Fc1ccc(C(OCC[C@H]2C[C@H]3CC[C@@H](C2)N3CCCc2ccccc2)c2ccc(F)cc2)cc1	175 nM	7.4 nM	–
Fc1ccc(C(OCC=C2CC3CCC(C2)N3Cc2ccccc2)c2ccc(F)cc2)cc1	2220 nM	–	281
Clc1ccc(C(OCCC2CC3CCC(C2)N3CCCc2ccccc2)c2ccc(Cl)cc2)cc1 (configuration not stated)	177 nM	50 nM	4
Oc1cccc(CN2C3CCC2CC(CCOC(c2ccc(F)cc2)c2ccc(F)cc2)C3)c1 (configuration not stated)	651 nM	20 nM	33
CN1C2CCC1CC(CCOC(c1ccc(Cl)cc1)c1ccc(Cl)cc1)C2 (configuration not stated)	1160 nM	18 nM	64
CN1C2CCC1CC(CCOC(c1ccc(F)cc1)c1ccc(F)cc1)C2 (configuration not stated)	2470 nM	31 nM	80
c1ccc(CN2C3CCC2CC(CCOC(c2ccccc2)c2ccccc2)C3)cc1 (configuration not stated)	4780 nM	–	48
Clc1ccc(C(OCCC2CC3CCC(C2)N3CCCc2ccccc2)c2ccccc2)cc1 (configuration not stated)	374 nM	30 nM	12
Clc1ccc(C(OCCC2CC3CCC(C2)N3Cc2ccccc2)c2ccccc2)cc1 (configuration not stated)	1940 nM	82 nM	24
C(COC(c1ccccc1)c1ccccc1)=C1CC2CCC(C1)N2Cc1ccccc1	5420 nM	48 nM	113
Fc1ccc(C(OCC=C2CC3CCC(C2)N3CCCc2ccccc2)c2ccc(F)cc2)cc1	562 nM	3.7 nM	152
Clc1ccc(C(OCCC2CC3CCC(C2)N3Cc2ccccc2)c2ccc(Cl)cc2)cc1 (configuration not stated)	822 nM	91 nM	9
Oc1ccc(CN2C3CCC2CC(CCOC(c2ccc(F)cc2)c2ccc(F)cc2)C3)cc1 (configuration not stated)	809 nM	30 nM	27
CN1[C@@H]2CC[C@H]1C[C@@H](CCOC(c1ccccc1)c1ccccc1)C2	14100 nM	58 nM	243
Fc1ccc(C(OCCC2CC3CCC(C2)N3Cc2ccccc2)c2ccc(F)cc2)cc1 (configuration not stated)	1430 nM	5.7 nM	251
